# VIM-2 inh – VIM-2 metallo-beta-lactamase inhibitors, primary screen, biochemical, epi-absorbance readout, Pseudomonas aeruginosa enzyme; purified VIM-2, nitrocefin hydrolysis, epi-absorbance fluorescence; inhibition, % at 5.6 µM; 290,000 compounds, 0.89% hits; AID 1527, 2009;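 active means inhibition above the mean of all tested compounds plus 3 SD, cutoff set per screening run, cut at about 7.5% in these data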;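 further: red hydrolysis product quenches plate fluorescence so inhibitors raise well fluorescence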
# NS3 helicase inh – inhibitors of HCV NS3 helicase, primary screen, biochemical, Cy5 molecular beacon fluorescence | Hepatitis C virus NS3 helicase | NS3 helicase DNA unwinding | inhibition, % at 10.9 µM | 290,000 compounds, 0.56% hits | AID 1800, 2009;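 active means inhibition above the mean of all tested compounds plus 3 SD, set per campaign, cut at about 35% in these data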
#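 System: NS3 helicase fragment of HCV / Schedule: 1 h at 25 °C / Control set: DMSO alone as 0% and 110 µM thioflavine S as 100% / Reagent: Cy5/quencher beacon DNA duplex and ATP to start / Technique: Cy5 fluorescence / Replication: singlicate / Evaluation: % inhibition of end-to-start signal ratio versus controls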
# IMP-1 inh-1 – IMP-1 metallo-beta-lactamase inhibitors, primary screen, biochemical, epi-absorbance readout, Pseudomonas aeruginosa enzyme; 290,000 compounds, 0.45% hits; purified IMP-1, nitrocefin hydrolysis, epi-absorbance fluorescence; inhibition, % at 5.6 µM;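 active means inhibition above the mean plus 3 SD of all compounds in the same screening run, cut at about 4.5% in these data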
#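 Test system: recombinant IMP-1 enzyme, purified / Medium: HEPES buffer pH 7.1 with ZnSO4 and Brij 35 / Doses: single dose, 5.6 µM / Times: 25 °C, 15 min preincubation, 25 min reaction / Detection: Epi-absorbance via hydrolysed-nitrocefin quenching of white-plate fluorescence, 480/530 nm, EDTA stop / Evaluation: percent inhibition from optical density relative to buffer-blank wells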
# FID counter – compounds displacing fluorescent DNA intercalator, primary screen, artefact control for HCV NS3 helicase inhibitor project, biochemical, FID fluorescence | DNA fluorescent intercalator displacement | inhibition, % at 7.9 µM | 290,000 compounds, 0.17% hits | AID 1845, 2009; in the data active means inhibition above about 37%;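 further: higher means more ethidium bromide displaced from hairpin DNA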
# IMP-1 inh-2 – IMP-1 metallo-beta-lactamase inhibitors, confirmation, selectivity assay for selective VIM-2 inhibitor project, biochemical, epi-absorbance readout, triplicate. shares compounds with VIM-2 inh. purified IMP-1, nitrocefin hydrolysis, epi-absorbance fluorescence. inhibition, % at 5.6 µM. 1,300 tested, under 10 active. AID 1856, 2009; call rule not given here
# VIM-2 FRET inh – VIM-2 inhibitors in FRET format, confirmation, artefact control for selective VIM-2 inhibitor project, biochemical, epi-absorbance artifact exclusion; shares compounds with VIM-2 inh; purified VIM-2, CCF2 FRET substrate hydrolysis; inhibition, % at 5.6 µM; 1,300 compounds, 23% hits;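 active means inhibition above the mean of all tested compounds plus 3 SD, cut at about 19% in these data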
# TEM-1 inh – TEM-1 serine beta-lactamase inhibitors, counter-screen for VIM-2 inhibitor project, biochemical, epi-absorbance, HTS; shares compounds with VIM-2 inh; Purified TEM-1, nitrocefin hydrolysis, epi-absorbance fluorescence; inhibition, % at 5.6 µM; 1,300 compounds, 3% hits;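 active means inhibition above that campaign's mean inhibition plus 3 SD, cut at about 0.46% in these data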
# Target sequence (P62593 whole entry, looked up): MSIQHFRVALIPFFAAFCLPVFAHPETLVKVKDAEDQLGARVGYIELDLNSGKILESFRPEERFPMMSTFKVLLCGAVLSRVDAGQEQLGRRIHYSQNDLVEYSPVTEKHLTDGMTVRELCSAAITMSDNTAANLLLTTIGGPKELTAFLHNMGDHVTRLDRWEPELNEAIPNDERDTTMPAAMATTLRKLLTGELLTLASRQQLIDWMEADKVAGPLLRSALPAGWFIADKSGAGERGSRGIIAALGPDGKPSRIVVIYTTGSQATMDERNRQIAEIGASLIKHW
# VIM-2 confirm 2 – VIM-2 metallo-beta-lactamase inhibitors, confirmation, biochemical, epi-absorbance, hits shared with IMP-1 screen. shares compounds with VIM-2 inh. purified VIM-2, nitrocefin hydrolysis. inhibition, % at 5.6 µM. 1,300 compounds, 96% hits. AID 2187, 2009;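 active means inhibition of the VIM-2 beta-lactamase enzyme above about 11% from the earlier first-round screen, limit read from the data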
# Hits are given with their value; i = inactive; nt = no result shown. This is a sample that favours compounds with a hit; in the whole collection about 1.9% have one here.
SMILES,VIM-2 inh,NS3 helicase inh,IMP-1 inh-1,FID counter,IMP-1 inh-2,VIM-2 FRET inh,TEM-1 inh,VIM-2 confirm 2
Cc1cc(-c2csc(N)n2)c(C)n1C,i,i,i,i,nt,nt,nt,nt
CCCCn1c(-c2csc(CCC)c2)n[nH]c1=S,i,i,i,i,nt,nt,nt,nt
CCN(CC)CCNC(=O)c1cc2c(=O)n(C)c3ccccc3c2n1C,20,i,i,i,i,i,i,31
Oc1ccc(-c2n[nH]c(=S)n2-c2ccc3c(c2)OCCO3)c(O)c1,17,i,i,i,i,36,i,19
CCCCNS(=O)(=O)c1cc(-c2nn(C)c(=O)c3ccccc23)ccc1C,i,i,i,i,nt,nt,nt,nt
COc1ccc(-c2n[nH]c(=S)n2-c2ccc3c(c2)OCCO3)cc1OC,18,i,i,i,i,50,i,31
S=c1[nH]nc(-c2ccc3ccccc3n2)n1-c1ccc2c(c1)OCCO2,20,i,i,i,i,38,i,22
O=C(C1=C(O)C(=O)N(Cc2cccnc2)C1c1ccccn1)c1cccs1 (configuration not stated),16,i,i,i,i,41,i,32
COc1ccc(-c2nn(C)c3sc(C(=O)NCCN(C)C)cc23)cc1OC,17,i,i,i,i,i,i,30
O=C(NCc1nnc2c3ccccc3c(-c3ccccc3)nn12)c1ccccc1Cl,17,i,i,i,i,i,i,27
NC(=O)c1cnn2c(C(F)(F)F)cc(-c3ccc(F)cc3)nc12,16,i,i,i,i,i,i,16
O=C(c1ccco1)N1CCN(C2=NS(=O)(=O)c3ccccc32)CC1,i,i,i,i,nt,nt,nt,nt
COc1ccc(-n2c(=S)[nH]c3ccccc3c2=S)cc1,14.2,i,i,i,i,26.9,i,18.5
Cc1ccc(-c2ccc(/C=N/n3cnnc3)o2)cc1Cl,21.4,i,i,i,i,i,i,44.5
C=CCSc1nnc2nc3c(nn12)c1cc(C)ccc1n3CC=C,15,i,i,i,i,i,i,19
O=[N+]([O-])c1ccccc1-c1ccc(/C=N/n2cnnc2)o1,i,i,i,i,nt,nt,nt,nt
CCN(CC)CCNc1ncnc2c1sc1nc(N3CCOCC3)c3c(c12)CCCC3,15,i,i,i,i,i,i,33
CN1CCN(C(=O)CCCOc2cc(=O)n(C)c3ccccc23)CC1,18,i,i,i,i,i,i,38
Cc1cc2oc(=O)cc(CN3CCN(Cc4ccccc4)CC3)c2cc1O,i,i,i,i,nt,nt,nt,nt
CCCCCC(=O)Nc1cc(N(C)C)nc2ccccc12,i,i,i,i,nt,nt,nt,nt
Cc1ccc(C(=O)Nc2ccc(N3CCN(C)CC3)cc2)cc1C,16,i,i,i,i,i,i,29
NC(=S)NN=C1c2cc(OCCN3CCOCC3)ccc2-c2ccc(OCCN3CCOCC3)cc21,59.0,i,i,54.2,i,i,i,70.8
CCc1cc2c(CN3CCN(CCO)CC3)cc(=O)oc2cc1O,18,i,i,i,i,i,i,25
Cc1c(OC(C)C(=O)NCCCN2CCOCC2)ccc2c1oc(=O)c1ccccc12 (configuration not stated),19.3,i,i,i,i,i,i,29.4
O=C(Cn1cnc2c(nnn2Cc2ccc(F)cc2)c1=O)Nc1ccccc1,i,i,i,i,nt,nt,nt,nt
SMILES,VIM-2 inh,NS3 helicase inh,IMP-1 inh-1,FID counter,IMP-1 inh-2,VIM-2 FRET inh,TEM-1 inh,VIM-2 confirm 2
CCN1CCN(C(=O)Cn2nc(-c3ccc(Cl)cc3)ccc2=O)CC1,22.6,i,i,i,i,i,i,26.8
CCOC(=O)c1nc2sc3c(c2c(=O)n1C(C)C(=O)OCC)CCCC3 (configuration not stated),i,i,i,i,nt,nt,nt,nt
Cc1cccn2c(=O)c3cc(C(=O)NC4CCCC4)n(C)c3nc12,14,i,i,i,i,i,i,22
COc1ccc(Cn2c(=O)[nH]c3cc(C(=O)Nc4ccc(N5CCN(C)CC5)cc4)ccc32)cc1,16,i,i,i,i,i,i,42
COc1ccc(-c2n[nH]c(=S)n2-c2ccc(C)cc2)cc1OC,i,i,i,i,nt,nt,nt,nt
Cn1c(=O)c(-c2cc(Br)ccc2N)nc2ccccc21,i,i,i,i,nt,nt,nt,nt
CCOc1cccc(C(=O)NC(=S)Nc2ccccc2)c1,i,i,i,i,nt,nt,nt,nt
CC(=O)c1c(C)oc2c1cc(NS(=O)(=O)c1ccc(C(=O)O)cc1)c1ccccc12,i,i,i,i,nt,nt,nt,nt
CSc1nc(SCC(=O)O)c2c3c(sc2n1)COC(C)(C)C3,16.8,i,i,i,i,43.3,i,24.6
CN(C)c1cccc(C(=O)OCc2cc(=O)oc3cc(O)ccc23)c1,31.8,i,i,i,i,33.6,i,26.5
CCn1cc(S(=O)(=O)NC(C)c2cc(OC)ccc2OC)cn1 (configuration not stated),i,i,i,i,nt,nt,nt,nt
Cc1ccc(Cl)cc1NC(=O)CCS(=O)(=O)c1cccc2nonc12,i,i,i,i,nt,nt,nt,nt
Clc1cccc(-c2ccc(/C=N/n3cnnc3)o2)c1,18.7,i,i,i,i,i,1.9,33.3
O=C(O)c1ccccc1OC(=O)C12CC3CC(CC(C3)C1)C2,i,i,i,i,nt,nt,nt,nt
CN(C)c1cccc(C(=O)NCC(c2ccco2)N(C)C)c1 (configuration not stated),i,i,i,i,nt,nt,nt,nt
Cc1ccccc1NS(=O)(=O)c1ccc(C(=O)NN2CCCCC2)cc1,i,i,i,i,nt,nt,nt,nt
Cc1cc(C)cc(-n2ncc3c2CCCC3NC(=O)c2ccccc2N2CCOCC2)c1 (configuration not stated),i,i,i,i,nt,nt,nt,nt
COc1ccc(C2=Nn3c(nnc3-c3ccncc3)SC2)cc1OC,64,i,i,i,i,i,i,75
O=[N+]([O-])c1ccccc1Nc1nc(-c2cccnc2)cs1,16,i,i,i,i,i,i,27
CN1C(=O)/C(=C2\SC(=S)N(CCCCCC(=O)O)C2=O)c2ccccc21,i,i,i,i,nt,nt,nt,nt
COc1ccc(CCNC(=O)CN(c2ccc(OC)c(OC)c2)S(=O)(=O)c2ccccc2)cc1OC,i,i,i,i,nt,nt,nt,nt

# Screening results: PubChem, The Scripps Research Institute Molecular Screening Center
